The full list was thinned out, with hits kept by preference.
TLR9-MyD88 block = TLR9-MyD88 interaction inhibition; Q9NR96+Q99836; CHO BLA complementation TLR9-MyD88, CCF4 FRET ratio; inhibition, % at 4.98 µM; 0.21% of 340,000 active; AID 504734;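 active = inhibition above the mean over all tested compounds plus 3 SD, cut at about 21% in these data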
NOD2-RIPK2 inh = blocks binding of human NOD2 to RIPK2. O43353. CHO BLA complementation NOD2-RIPK2, CCF4 ratio. inhibition, % at 4.98 µM. 0.38% of 360,000 active. AID 624267; in the data active = inhibition above about 21%
Target sequence (O43353 whole entry, looked up): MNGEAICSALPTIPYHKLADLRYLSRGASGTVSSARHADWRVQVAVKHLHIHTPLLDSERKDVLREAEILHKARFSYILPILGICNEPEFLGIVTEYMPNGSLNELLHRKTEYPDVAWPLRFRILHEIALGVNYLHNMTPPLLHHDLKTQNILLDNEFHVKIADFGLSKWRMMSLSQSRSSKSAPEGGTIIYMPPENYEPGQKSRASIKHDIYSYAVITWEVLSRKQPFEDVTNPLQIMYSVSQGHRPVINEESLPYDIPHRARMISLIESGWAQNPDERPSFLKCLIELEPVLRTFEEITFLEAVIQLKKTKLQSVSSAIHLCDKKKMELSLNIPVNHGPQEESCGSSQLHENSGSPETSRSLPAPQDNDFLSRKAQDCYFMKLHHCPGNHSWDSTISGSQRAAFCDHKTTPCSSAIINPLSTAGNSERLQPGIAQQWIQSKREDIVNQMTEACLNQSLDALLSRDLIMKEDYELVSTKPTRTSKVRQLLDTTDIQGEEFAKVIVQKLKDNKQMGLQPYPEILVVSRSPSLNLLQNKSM
TLR4 MyD88 comp = blocks binding of human TLR4 to MyD88. O00206+Q99836. HeLa CL3-4 TLR4/MyD88 BLA complementation, FRET ratio. inhibition, % at 8.4 µM. 0.18% of 200,000 active. AID 861; in the data active = inhibition above about 25%
CHOP UPR activ = activators of apoptotic arm of unfolded protein response (CHOP). CHO-CHOP luciferase reporter, UPR activation, luminescence; percent of tunicamycin response over DMSO baseline. 0.34% of 330,000 active. activation, % at 10 µM. AID 449763;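 active = at 10 µM dose, activation of 40% or more, normalized to positive control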
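measured by = luciferase luminescence | assay system = CHO-CHOP cells, stable luciferase reporter of PERK-eIF2a-CHOP signalling | amount = 500 reporter cells seeded per well | timing = 6 h compound exposure at 37 °C after overnight seeding | controls = positive tunicamycin 10 µg/mL, negative DMSO alone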
CHOP inh = CHOP inhibition in unfolded protein response; CHO-K1 CHOP-promoter luciferase, tunicamycin-induced, 15-18 h; inhibition, % at 10 µM; 3.8% of 220,000 active;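 active = compounds that reduced the stress-induced luciferase reporter signal by more than about 70% of percent inhibition, limit read from the data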
XBP1 UPR activ = activators of adaptive arm of unfolded protein response (XBP1). activation, % at 20 µM. 0.33% of 330,000 active. AID 463104. CHO-XBP1 luciferase reporter, IRE1-XBP1 UPR activation, luminescence; percent of tunicamycin response, DMSO as zero;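 active = versus positive control, 20 µM dose yields 30% or more activation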
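Material: IRE1-XBP1 luciferase reporter CHO line / Quantity: one thousand reporter cells per well / Buffer or medium: F12 with 10% serum / Compound: 20 µM single concentration, DMSO 1% / Times: 6 h treatment, 37 °C / Detection: Steady-Glo luciferase glow luminescence, 10 min after reagent addition / Benchmarks: tunicamycin high, DMSO low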
Large screens that a line does not name were inactive.

O=C(CCS(=O)(=O)c1ccc(Cl)cc1)NCCc1c[nH]c2ccccc12	none
CC1=CC(C)C2(CO)COC(c3ccccc3O)C1C2C (stereo not drawn)	none
O=C(Cc1ccccc1)N/N=C/c1cc(Br)c(Br)o1	CHOP inh 76
CCc1ccc(S(=O)(=O)NCc2cn3c(C)csc3n2)s1	CHOP inh 90
C=C(C(=O)c1ccccc1)C(c1ccccc1)C(C)C(=O)c1ccccc1 (stereo not drawn)	none
Cc1ccc(C)c(S(=O)(=O)N2CCCC2CNC(=O)C(=O)NCC2CCCO2)c1 (stereo not drawn)	none (no result: TLR4 MyD88 comp, CHOP inh)
CCOC(=O)c1ccc(NC(=O)Cn2nnc(-c3ccc(F)cc3)n2)cc1	CHOP inh 81
CCN(Cc1ccccc1)C(=O)C(=O)c1cn(CC(=O)N2CCCC2)c2ccccc12	none (no result: TLR4 MyD88 comp, CHOP inh)
Cc1nc(N2CCc3ccccc3C2)[nH]c(=O)c1CCC(C)C	none
CC1Cc2ccccc2N1C(=O)Cc1cccs1 (stereo not drawn)	CHOP inh 71
CCN1C(=O)C(CC(=O)Nc2ccc(F)cc2)N(CCCN2CCN(c3ccc(F)cc3)CC2)C1=S (stereo not drawn)	CHOP inh 95
Cc1cc(C(=O)CSc2nncs2)c(C)n1Cc1ccco1	none
CC(C)c1nc(SCC(=O)N2CCN(c3ccccc3)CC2)c2c(=O)n(C)c(=O)n(C)c2n1	CHOP inh 70
Cc1onc(-c2ccccc2Cl)c1C(=O)Nc1nnc(-c2ccc(Cl)cc2Cl)s1	CHOP inh 78
O=C(O)c1ccccc1C(=O)Nc1ccc(Oc2cccc3ccccc23)cc1	CHOP inh 78 (no result: CHOP UPR activ, XBP1 UPR activ)
O=C(Nc1ccccc1)c1ccccc1NS(=O)(=O)c1ccc(Cl)s1	none
C/C(=N\NC(=O)c1c[nH]c2ccccc12)c1ccccn1	none
COc1ccccc1CNC(=S)Nc1ccc(F)cc1	none (no result: TLR4 MyD88 comp, CHOP inh)
CCN(CC)C(=O)COc1ccc(-c2nnc(N3CCCCC3)c3ccccc23)cc1	none
Cc1cc(C)cc(OCC(=O)N2N=C(C(F)(F)F)CC2(O)C(C)(C)C)c1 (stereo not drawn)	CHOP inh 78
O=C(OCn1nnc2ccccc2c1=O)c1cccc(S(=O)(=O)N2CCOCC2)c1	none (no result: TLR4 MyD88 comp, CHOP inh)
O=C(Nc1nc2cc3c(cc2s1)OCCO3)C1=COCCO1	CHOP inh 94 (no result: TLR4 MyD88 comp)
O=Cc1[nH]c2ccccc2c1N(C(=O)CCl)c1ccccc1	CHOP inh 87 (no result: TLR4 MyD88 comp, CHOP UPR activ, XBP1 UPR activ)
Cc1cc(=O)[nH]c(Nc2ccc(C(=O)OC(C)C)cc2)n1	CHOP inh 70
Cc1nc(-c2cccnc2)sc1C(=O)Nc1cccc(C(F)(F)F)c1	CHOP inh 83
CCOC(=O)c1cc(=O)n(Cc2ccccc2C)c2ccccc12	CHOP inh 71
COc1ccc(/C=C/C(=O)c2ccc(O)cc2)cc1COc1ccc(F)cc1	CHOP inh 85
COC(=O)c1ccc(N=NNc2cccc(Br)c2)cc1	CHOP inh 91 (no result: CHOP UPR activ, XBP1 UPR activ)
CCc1cc(=O)n2[nH]c(-c3ccccc3)c(-c3ccccc3)c2n1	none (no result: TLR4 MyD88 comp, CHOP inh)
O=C1C(Cl)=C(NCCCO)C(=O)c2ccccc21	none
O=C(Cc1ccc(Cl)c(Cl)c1)OCCN1CCCC1	none (no result: TLR9-MyD88 block, NOD2-RIPK2 inh, TLR4 MyD88 comp, CHOP UPR activ, XBP1 UPR activ)
CCn1c(/C=C/c2c[nH]c3ccccc23)nc2ccccc2c1=O	none
CCOC(=O)/C(N=Nc1ccc(Cl)cc1)=C(/O)c1ccc([N+](=O)[O-])cc1	CHOP inh 86
CC(C)C[C@@H](CN)NC(=O)c1nc[nH]c1C(=O)N[C@@H](C)C(=O)CNC[C@H](C)NC(=O)c1nc[nH]c1C(=O)N[C@@H](C)C(=O)O	none (no result: TLR4 MyD88 comp, CHOP UPR activ, CHOP inh, XBP1 UPR activ)
Cc1ccc(S(=O)(=O)Nc2ccc3ccccc3c2)cc1	none (no result: TLR4 MyD88 comp, CHOP UPR activ, CHOP inh, XBP1 UPR activ)
CCOC(=O)C(C)(C)Sc1ncnc2nc[nH]c12	none
CSc1nc(-c2ccc(Cl)cc2)nn1S(=O)(=O)c1ccccc1	none
Cc1nn(-c2nc3ccccc3[nH]2)c(=O)c2ccccc12	CHOP inh 98 (no result: CHOP UPR activ, XBP1 UPR activ)
CCNC(=O)CSc1nc2ccccc2c(=O)n1-c1cc(OC)ccc1OC	none
Cc1[nH]c2ccccc2c1-c1nc(-c2ccc(Cl)cc2)nnc1-c1ccccc1	CHOP inh 76 (no result: TLR9-MyD88 block, NOD2-RIPK2 inh)
Cc1cc(C)c(C)c(S(=O)(=O)N2CCC(C(=O)NCCCN3CCCC3=O)CC2)c1C	none (no result: TLR4 MyD88 comp, CHOP inh)
O=S(=O)(NC12CC3CC(CC(C3)C1)C2)c1ccc(F)cc1	CHOP inh 72
CCOC(=O)C1CCCN(C(=O)c2cc(CN3C(=O)c4ccccc4C3=O)ccc2OC)C1 (stereo not drawn)	none (no result: TLR4 MyD88 comp, CHOP inh)
O=C(/C=C/c1ccc(Cl)cc1Cl)N(Cc1ccccc1)C1CCS(=O)(=O)C1 (stereo not drawn)	none (no result: NOD2-RIPK2 inh)
COc1cccc(-c2ccc(C#N)c(OC(=O)c3c(Cl)cccc3Cl)n2)c1	none
CCOC(=O)C1CCN(CC(O)COc2ccc(C(C)(C)CC)cc2)CC1 (stereo not drawn)	CHOP inh 93
CCOC(=O)N1CCC(NC(=O)CS(=O)Cc2nc(-c3ccccc3C)oc2C)CC1 (stereo not drawn)	none (no result: TLR4 MyD88 comp, CHOP inh)
COc1ccc(C(=O)N2CCN(c3ccc([N+](=O)[O-])c(NCCc4ccc(OC)c(OC)c4)c3)CC2)cc1	CHOP inh 81
NC(=O)c1cc(Br)cc2c3c([nH]c12)CCCC3	CHOP inh 85
Cc1onc(-c2ccccc2)c1C(=O)NC(=S)NNC(=O)c1ccccc1O	CHOP inh 77
O=c1c2ccccc2sn1-c1nccs1	CHOP inh 94 (no result: TLR9-MyD88 block, CHOP UPR activ, XBP1 UPR activ)
O=C(CCl)Nc1cccc(S(=O)(=O)N2CCCCCC2)c1	CHOP inh 93
CCOC(=O)c1cnc2c(OC)cccc2c1N1CCN(c2ccc(OC)cc2)CC1	CHOP inh 83
Cc1ccccc1C(=O)Oc1ccc(-c2csnn2)cc1	none (no result: TLR4 MyD88 comp)
CCCCn1c(N)c(N(CCC(C)C)C(=O)c2ccc3c(c2)OCO3)c(=O)[nH]c1=O	none (no result: TLR4 MyD88 comp, CHOP inh)
CCN(CC)S(=O)(=O)c1ccc(N(C)Cc2cccnc2)nc1	none
C=C(C)C1CC=C(C)/C(=N/NC(=O)COc2ccc(Cl)cc2)C1 (stereo not drawn)	CHOP inh 86
CCC(=C(c1ccc(OC)cc1)c1ccc(OC)cc1)c1cn(CC(O)CN(CCO)CCO)c2ccccc12 (stereo not drawn)	CHOP inh 76
COc1cccc2c1Oc1ncccc1N(C(=O)CCC(=O)NCc1cccc(C)c1)C2	none (no result: TLR4 MyD88 comp, CHOP inh)
Cc1cc(NCC(=O)Nc2ccc(C)c(S(=O)(=O)N3CCOCC3)c2)ccc1Br	none (no result: TLR4 MyD88 comp, CHOP UPR activ, CHOP inh, XBP1 UPR activ)
c1ccc2c(c1)OCC(c1nnc3sc(-c4ccc5c(c4)OCO5)nn13)O2 (stereo not drawn)	CHOP inh 85.6
Cc1ccc(-n2ncc3c(N4CCCC4)ncnc32)c(C)c1	none
COc1ccc(NC(=O)C2CCCNC2)cc1OCC(C)C (stereo not drawn)	CHOP inh 77

High-throughput results deposited in PubChem by several laboratories.
